# Test results as given in ChEMBL document CHEMBL1157094, “Study on the constituents of Mexican propolis and their cytotoxic activity against PANC-1 human pancreatic cancer cells” (J Nat Prod, 2010).
# Activity calls are given as the source filed them. No cut-off for these calls is given here.
# Assays:
# [1] = tested on: PANC-1; assay: Cytotoxicity against human PANC1 cells in nutrient-deprived condition assessed as preferential cell death after 24 hrs by WST-8 assay
# [2] = tested on: PANC-1; assay: Induction of apoptosis in human PANC1 cells in nutrient-deprived condition assessed as membrane bleb formation at 12.5 uM after 24 hrs by phase-contrast microscopy; type: functional, cell-based
# Outline: (§1)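 PANC-1 cells were seeded at 2 × 10^4 per well and grown 24 h in DMEM at 37 °C under 5% CO2/95% air. They were then washed with PBS and switched to nutrient-deprived medium (NDM) containing test compound. After 24 h exposure at 12.5 µM, morphology was photographed under a phase-contrast microscope at 200× magnification.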
# [3] = tested on: PANC-1; assay: Induction of apoptosis in human PANC1 cells in nutrient-deprived condition assessed as nuclear fragmentation at 12.5 uM after 24 hrs by phase-contrast microscopy; type: functional, cell-based
# Outline: as §1
# [4] = tested on: PANC-1; assay: Induction of apoptosis in human PANC1 cells in nutrient-deprived condition assessed as nuclear condensation at 12.5 uM after 24 hrs by phase-contrast microscopy; type: functional, cell-based
# Outline: as §1
# [5] = Cytotoxicity against human TIG3 cells after 24 hrs by WST-8 assay; settings: tig-3, 24 h
Structure (SMILES),PC50 [1] [µM],further results
CC(C)C(=O)O[C@H]1C(=O)c2c(O)cc(O)cc2O[C@@H]1c1ccccc1,19.8,
COc1ccc(/C=C/C(=O)OC/C=C/c2ccccc2)cc1O,31.7,
O=c1cc(-c2ccccc2)oc2cc(O)cc(O)c12 [CHRYSIN],88.7,
CCC(=O)O[C@H]1C(=O)c2c(O)cc(O)cc2O[C@@H]1c1ccccc1,18.2,
O=C(O)/C=C/C=C/c1ccccc1 [JUAREZIC ACID],>100,
O=C(/C=C/c1ccccc1)OC/C=C/c1ccccc1,>100,
COc1cc(/C=C/C(=O)OCC(COC(=O)/C=C/c2ccc(O)c(OC)c2)OC(C)=O)ccc1O,25.8,
O=C1C[C@@H](c2ccccc2)Oc2cc(O)cc(O)c21 [PINOCEMBRIN],46.5,
O=C(O)c1ccccc1 [BENZOIC ACID],>100,
O=C(OC/C=C/c1ccccc1)c1ccccc1,>100,
CC(C)CC(=O)O[C@H]1C(=O)c2c(O)cc(O)cc2O[C@@H]1c1ccccc1,17.5,
O=c1c(O)c(-c2ccccc2)oc2cc(O)cc(O)c12 [GALANGIN],22.1,
CCC(C)C(=O)O[C@H]1C(=O)c2c(O)cc(OC)cc2O[C@@H]1c1ccccc1 (stereo not given in full),44.8,
COc1cc(O)c2c(=O)cc(-c3ccccc3)oc2c1 [TECHTOCHRYSIN],>100,
COc1cc(C=O)ccc1O [VANILLIN],>100,
O=C(O)/C=C/c1ccc(O)cc1 [COUMARIC ACID],77,
"COc1ccc(/C=C/C(=O)O)cc1OC [O,O'-DIMETHYLCAFFEIC ACID]",>100,
O=c1cc(-c2ccc(O)cc2)oc2cc(O)cc(O)c12 [APIGENIN],89.5,
COc1ccc(/C=C/C(=O)OC/C=C/c2ccccc2)cc1OC,98.9,
O=C(/C=C/c1ccccc1)OCc1ccccc1 [BENZYL CINNAMATE],>100,
O=C(/C=C/c1ccc(O)cc1)OC/C=C/c1ccccc1,38.2,

Structure (SMILES),PC50 [1] [µM],further results
"COc1cc(-c2oc3cc(O)cc(O)c3c(=O)c2OC)ccc1O [3,3'-O-DIMETHYLQUERCETIN]",59.8,
CC(=O)OC(COC(=O)/C=C/c1ccc(O)cc1)COC(=O)/C=C/c1ccc(O)cc1,38.8,
O=C1C[C@@H](c2ccc(O)cc2)Oc2cc(O)cc(O)c21 [NARINGENIN],>100,
O=C(O)/C=C/c1ccccc1 [CINNAMIC ACID],>100,
CC(=O)OCC(O)COC(=O)/C=C/c1ccc(O)cc1 (stereo not given),>100,
C=C[C@H](c1ccc(O)c(OC)c1)c1c(O)cc(O)c2c(=O)cc(-c3ccccc3)oc12,12.7,
COc1ccc(/C=C/C(=O)OCc2ccccc2)cc1OC,58.8,
COc1cc(O)c2c(c1)O[C@H](c1ccccc1)CC2=O [PINOSTROBIN],>100,
O=C(/C=C/c1ccc(O)cc1)OCc1ccccc1,23.8,
CC(=O)O[C@H]1C(=O)c2c(O)cc(O)cc2O[C@@H]1c1ccccc1,36.6,
COc1cc(/C=C/C(=O)O)ccc1O [FERULATE],66.6,
COc1cc(/C=C/C(=O)OCc2ccccc2)ccc1O [BENZYL FERULATE],17,
COc1cc(O)c2c(c1)O[C@H](c1ccccc1)[C@@H](O)C2=O,74.2,
COc1c(-c2ccc(O)cc2)oc2cc(O)ccc2c1=O,>100,
COc1cc(O)c2c(c1)O[C@H](c1ccccc1)[C@@H](OC(C)=O)C2=O,75.3,
C=C[C@H](c1ccc(O)c(OC)c1)c1c(O)cc(O)c2c(=O)c(O)c(-c3ccccc3)oc12,4.6,Activity [2]: Active; Activity [3]: Active; Activity [4]: Active; Activity [5]: Non-toxic
COc1cc(O)cc2c1C(=O)[C@H](O)[C@@H](c1ccccc1)O2,>100,
CC(=O)OC(COC(=O)/C=C/c1ccc(O)cc1)COC(=O)/C=C/c1ccc(O)c(O)c1 (stereo not given),17.4,
COc1cc(O)c2c(=O)c(O)c(-c3ccccc3)oc2c1 [IZALPININ],>100,
COc1cc(/C=C/C(=O)OCC(COC(=O)/C=C/c2ccc(O)cc2)OC(C)=O)ccc1O (stereo not given),32.7,
